DDE Tn6 FP inh: inhibitors of Tn6 peptide binding to fibrin DD(E), primary screen, biochemical, fluorescence polarization, human fibrin, Tn6 probe; Fibrin DD(E) TRITC-Tn6 fluorescence polarization displacement; Fibrinogen beta chain (Homo sapiens), P02675; 370,000 tested, 0.21% active; inhibition, % at 8.3 µM; AID 720509, 2013;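 active means inhibition above a per-campaign cutoff: mean of compounds within control limits plus 3 SD, cut at about 15% in these data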;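 further: 0% = median of all compound wells on the plate and 100% = blocking peptide control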
Target sequence (P02675 whole entry, looked up): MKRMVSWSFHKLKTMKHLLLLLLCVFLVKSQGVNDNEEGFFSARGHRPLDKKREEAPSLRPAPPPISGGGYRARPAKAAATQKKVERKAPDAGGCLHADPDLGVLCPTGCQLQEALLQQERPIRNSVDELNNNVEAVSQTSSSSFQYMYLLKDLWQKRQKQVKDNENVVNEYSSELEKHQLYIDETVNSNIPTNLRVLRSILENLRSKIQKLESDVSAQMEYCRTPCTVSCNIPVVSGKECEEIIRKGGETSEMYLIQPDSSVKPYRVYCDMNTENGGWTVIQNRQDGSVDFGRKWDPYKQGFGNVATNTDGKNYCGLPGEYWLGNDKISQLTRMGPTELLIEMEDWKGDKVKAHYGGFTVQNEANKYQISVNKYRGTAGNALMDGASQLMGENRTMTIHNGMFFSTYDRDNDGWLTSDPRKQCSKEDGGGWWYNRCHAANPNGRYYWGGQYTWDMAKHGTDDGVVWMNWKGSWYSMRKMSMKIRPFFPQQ
Tn7 DDE FP: inhibitors of Tn7 peptide binding to fibrin DD(E), primary screen, biochemical, fluorescence polarization, human fibrin, Tn7 probe; 370,000 tested, 0.13% active; FP displacement of FITC-Tn7 peptide from fibrin DD(E); 0% = median of compound wells per plate; Fibrinogen beta chain (Homo sapiens), P02675; inhibition, % at 8.3 µM;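 active means inhibition above the mean of compounds falling within the control limits plus 3 SD of them, cut at about 14% in these data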;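 further: 0% = plate median of compound wells and 100% = 10 µM Aha-Tn7 peptide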
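Test system: human clot-derived fibrin DD(E) complex / Quantity: 2 µM final DD(E) protein / Incubation: 10 min plus 3 h, room temperature / Measured by: fluorescence polarization / Benchmarks: high control of 10 µM Aha-Tn7 peptide / Replicates: singlicate testing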
DAGLB inh: DAGLB lipase inhibitors, primary screen, biochemical, fluorescence, HTS; AID 504411, 2011; 340,000 tested, 0.059% active; inhibition, % at 5.17 µM; HEK293T DAGLB membrane lysate, EnzChek fluorogenic substrate; in the data active means inhibition above about 34%;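 further: 0% = enzyme with vehicle and 100% = wells lacking enzyme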
Cardio protect: cardioprotection against H2O2-induced cell death, primary screen, uHTS, H9c2 cells, ATPLite luminescence; H9c2 cardiomyocytes, H2O2 injury protection, 2 h; protection from H2O2 cell death, % at 20 µM; 360,000 tested, 0.63% active;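 active means compounds giving at least 50% protection of heart cells from peroxide-induced death in the single-dose screen, raw or plate-pattern-corrected value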;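 further: 0% = DMSO wells with peroxide and 100% = DMSO wells without peroxide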
TAG inh: inhibitors of triacylglycerol accumulation, primary screen, cell-based, uHTS, fluorescence, H9c2; AID 651582, 2012; H9c2 cells, Nile Red lipid (TAG) fluorescence; cells loaded with 200 µM oleic acid; inhibition, % at 12.5 µM; 230,000 tested, 0.66% active;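 active means pattern-corrected inhibition of lipid staining of at least 50% with the nuclear-stain viability signal not falling by more than 50%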;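 further: 0% = DMSO wells and 100% = triacsin C control wells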
MT1-MMP act inh: blockers of MT1-MMP proenzyme processing, primary screen, HT1080 RFP-PRO-GFP cells, GFP/RFP fluorescence; Matrix metalloproteinase-14 (Homo sapiens), P50281; GFP/RFP ratio fluorescence, overnight; percent of plate control window, DMSO zero; GFP/RFP ratio change, % at 20 µM; 360,000 tested, 0.061% active; AID 651647, 2012;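 active means GFP/RFP ratio change of at least 30% with cell ATP level not reduced by more than half and red fluorescence within 50% of control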
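Assay system: RFP-PRO-GFP reporter HT1080 cells; read-out basis: GFP/RFP fluorescence ratio; benchmarks: DMSO wells and RFP-L50D-GFP cells; doses: 20 µM single dose, 1% DMSO; schedule: overnight cell settling, then overnight compound exposure, 37 °C, 5% CO2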
DDE Tn7 confirm: inhibitors of Tn7 peptide binding to fibrin DD(E), confirmation, biochemical, fluorescence polarization, human fibrin, Tn7 probe. inhibition, % at 8.3 µM. FP displacement of TRITC-Tn7 peptide from DD(E); 0% set at plate's compound-well median. AID 720628, 2013. 460 tested, 5% active. shares compounds with Tn7 DDE FP;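 active means inhibition above the campaign cutoff, the mean of compounds within control limits plus 3 SD, cut at about 14% in these data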;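 further: 100% = median FP of high control wells holding Aha-Tn7 inhibitor peptide; displacers lower polarization since freed probe rises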
DDE Tn7 FP ctr: counter-screen hit for Tn7 peptide-fibrin DD(E) binding disruption; shares compounds with Tn7 DDE FP; TRITC-Tn7 probe displacement, fluorescence polarization; inhibition, % at 8.3 µM; 460 tested, 3% active; AID 720633;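 active means inhibition above the cutoff, the mean of compounds lying between the control bounds plus 3 SD of those compounds, cut at about 17% in these data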;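 further: 0% = median of compound sample wells and 100% = excess unlabeled Aha-Tn7 peptide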
Numbers without * were called inactive. Most compounds without a hit are left out; they make up all but 1.4% or so of the library.

Screening COc1ccc(/C=C2\CCc3c2nc2ccccc2c3C(=O)O)cc1OC returned DDE Tn6 FP inh -10, Tn7 DDE FP 23*, DAGLB inh -4, Cardio protect 6, TAG inh 8, MT1-MMP act inh -19, DDE Tn7 confirm -6 and DDE Tn7 FP ctr -13.
COc1ccc(-c2sc3cc4c(cc3c2C#CCO)OCO4)cc1 was read as DDE Tn6 FP inh -4, Tn7 DDE FP 5, DAGLB inh -5, Cardio protect -8, TAG inh -46 and MT1-MMP act inh 3.
Screening COc1cccc(-c2ccc(CC[C@H]3O[C@H]4CC[C@@H](CO)O[C@H]4C[C@H]3NC(=O)c3cnccn3)cc2)c1 returned DDE Tn6 FP inh 7 and Tn7 DDE FP 3.
For COCCN(C(=O)c1ccc(-c2ccc([N+](=O)[O-])cc2)o1)c1c(N)n(CC(C)C)c(=O)[nH]c1=O the results were DDE Tn6 FP inh 0, Tn7 DDE FP 14*, DAGLB inh 0, Cardio protect 8, TAG inh -10, MT1-MMP act inh 3, DDE Tn7 confirm 5 and DDE Tn7 FP ctr 2.
For O=C(O)c1cc(=O)c2ccccc2[nH]1 the results were DDE Tn6 FP inh 2, Tn7 DDE FP 14*, DAGLB inh -2, Cardio protect -1, MT1-MMP act inh 0, DDE Tn7 confirm -6 and DDE Tn7 FP ctr -8.
For CCOc1ccc(NC(=O)CN(C)C(=O)CCc2nc3ccccc3c(=O)[nH]2)cc1OCC the results were DDE Tn6 FP inh 9, Tn7 DDE FP -1, DAGLB inh -2, Cardio protect 50, TAG inh -10 and MT1-MMP act inh 1.
`Cc1ccc(NC(=O)/C(C#N)=C/c2cn(CC(=O)NCc3ccco3)c3ccccc23)cc1C` gave DDE Tn6 FP inh -2, Tn7 DDE FP -1, DAGLB inh 28, Cardio protect 7, TAG inh 3 and MT1-MMP act inh -7.
Screening N#CC1=C(N)C(C#N)(C#N)[C@H](c2c(F)cccc2F)[C@H]2CC3(CC=C12)OCCO3 returned DDE Tn6 FP inh -1, Tn7 DDE FP 16*, DAGLB inh -8, Cardio protect 3, MT1-MMP act inh -135, DDE Tn7 confirm -2 and DDE Tn7 FP ctr -10.
For CCOc1ccc(-n2c(SCC(=O)Nc3ccc4c(c3)c3ccccc3n4CC)nnc2-c2cccnc2)cc1 the results were DDE Tn6 FP inh -5 and Tn7 DDE FP -2.
`COc1cccc(-c2nnc(SCC(=O)Nc3ccc(Oc4ccccc4)cc3)n2Cc2ccco2)c1` gave DDE Tn6 FP inh 3 and Tn7 DDE FP 0.
Screening Cc1cc2nc3c(=O)n(CCc4ccccc4)c(=O)[nH]c3nc2cc1N returned DDE Tn6 FP inh -5, Tn7 DDE FP 23*, DAGLB inh -124, Cardio protect 21, TAG inh -12, MT1-MMP act inh -120, DDE Tn7 confirm 7 and DDE Tn7 FP ctr 5.
`Fc1cccc(CCN2C(=S)NC[C@@H]2Cc2ccccc2)c1` gave DDE Tn6 FP inh 2, Tn7 DDE FP 15*, DAGLB inh -7, Cardio protect -1, TAG inh -15, MT1-MMP act inh -1, DDE Tn7 confirm 4 and DDE Tn7 FP ctr 1.
Screening CC(=O)Oc1ccc2c(c1)C(=O)c1ccccc1CO2 returned DDE Tn6 FP inh 4, Tn7 DDE FP 14*, DAGLB inh -2, Cardio protect 4, TAG inh 0, MT1-MMP act inh 1, DDE Tn7 confirm -6 and DDE Tn7 FP ctr -4.
COc1ccc2c(c1)CNC2CS(=O)(=O)NC1CCCC1 (centres undefined) was read as DDE Tn6 FP inh 1 and Tn7 DDE FP 0.
`COc1ccc(-c2ccc3[nH]c4c(c3c2)CCN2C[C@@H]([C@H](C)O)[C@@H](N(C)C(=O)Nc3cc(Cl)cc(Cl)c3)C[C@@H]42)cc1` gave DDE Tn6 FP inh -6, Tn7 DDE FP -2, DAGLB inh -5, Cardio protect -1, TAG inh 28 and MT1-MMP act inh -15.
For O=c1[nH]c(-[n+]2ccccc2)c(/C=N/NC([S-])=Nc2ccccc2)s1 the results were DDE Tn6 FP inh -2, Tn7 DDE FP 15*, DAGLB inh -2, Cardio protect 2, TAG inh 8, MT1-MMP act inh -106, DDE Tn7 confirm 10 and DDE Tn7 FP ctr 6.
For O=C1CCCC2=C1C(c1ccsc1)CC(=O)N2c1ccccc1F (centres undefined) the results were DDE Tn6 FP inh 4, Tn7 DDE FP 15*, DAGLB inh -2, Cardio protect -6, TAG inh -39, MT1-MMP act inh 4, DDE Tn7 confirm 1 and DDE Tn7 FP ctr -2.
For COC(=O)C1=C(C)N(Cc2ccc(C(F)(F)F)cc2)C(=NCc2ccccc2)NC1c1ccc(Cl)cc1 (centres undefined) the results were DDE Tn6 FP inh 6 and Tn7 DDE FP -6.
`CC(OC(=O)c1ccco1)C(=O)Nc1ccc(Cl)cn1` (centres undefined) gave DDE Tn6 FP inh 1, Tn7 DDE FP 15*, DAGLB inh 1, Cardio protect 8, TAG inh -10, MT1-MMP act inh 1, DDE Tn7 confirm -3 and DDE Tn7 FP ctr -7.
O=C(CNC(=O)c1[nH]cnc1C(=O)N[C@@H](Cc1ccccc1)C(=O)OCc1ccccc1)OCc1ccccc1 was read as DDE Tn6 FP inh 1, Tn7 DDE FP -4, DAGLB inh -2, Cardio protect 10, TAG inh -8 and MT1-MMP act inh 2.
Nc1ccc2nc3c(=O)n(C4CCCCC4)c(=O)[nH]c3nc2c1 was read as DDE Tn6 FP inh 8, Tn7 DDE FP 27*, DAGLB inh -102, Cardio protect 1, TAG inh -4, MT1-MMP act inh -149, DDE Tn7 confirm -6 and DDE Tn7 FP ctr 7.

Compound activity: PubChem BioAssay, several laboratories
